The test system of series [1] is Salmonella typhimurium. Nature of the series: Antibacterial activity against Salmonella Typhimurium ATCC 14028 at < 100 ug/mL by agar dilution method. It counts as functional, organism-based. The note with it: Salmonella enterica subsp. enterica serovar Typhimurium. In short, it runs like this: (§1)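 Agar dilution on 1 mL Mueller-Hinton agar slants. Compounds were serially two-fold diluted in DMSO (final DMSO ≤2%) to give 10–100 µg/mL in the medium. Bacteria were grown on MHA at 35 °C for 24 h, suspended in 0.86% saline at 1.5 × 10^8 cell/mL (0.5 McFarland), and 1 µL was added per slant. Slants were incubated at 35 °C. Drug-free blank included; each assay run three times; MIC recorded.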

In series [2] the test system is Proteus mirabilis. The series can be described thus: Antibacterial activity against Proteus mirabilis ATCC 25933 at < 100 ug/mL by agar dilution method. The series is classed as functional, organism-based. The method, boiled down: as §1
For series [3], the system named is Staphylococcus saprophyticus. Nature of the series: Antibacterial activity against Staphylococcus saprophyticus ATCC 35552 at < 100 ug/mL by agar dilution method. The series is classed as functional, organism-based. In short, it runs like this:
as §1

For series [4], the system named is Streptococcus agalactiae. The series can be described thus: Antibacterial activity against Streptococcus agalactiae ATCC 13813 at < 100 ug/mL by agar dilution method. The series is classed as functional. The method, boiled down: as §1
In series [5] the test system is Pseudomonas aeruginosa. The series can be described thus: Antibacterial activity against Pseudomonas aeruginosa ATCC 27853 at < 100 ug/mL by agar dilution method. It counts as functional, organism-based. The method, boiled down: as §1
Series [6] concerns Staphylococcus aureus. Nature of the series: Antibacterial activity against Staphylococcus aureus ATCC 6538P at < 100 ug/mL by agar dilution method. The series is classed as functional, organism-based. The method, boiled down:
as §1

The test system of series [7] is Bacillus cereus. Nature of the series: Antibacterial activity against Bacillus cereus ATCC 14579 at < 100 ug/mL by agar dilution method. It counts as functional. In short, it runs like this: as §1
The test system of series [8] is Bacillus subtilis. Nature of the series: Antibacterial activity against Bacillus subtilis ATCC 23858 at < 100 ug/mL by agar dilution method. It counts as functional, organism-based. In short, it runs like this: as §1
Series [9] deals with Enterobacter cloacae. The series can be described thus: Antibacterial activity against Enterobacter cloacae ATCC 35030 at < 100 ug/mL by agar dilution method. The series is classed as functional, organism-based. In short, it runs like this:
as §1

The test system of series [10] is Escherichia coli. Nature of the series: Antibacterial activity against Escherichia coli ATCC 11775 at < 100 ug/mL by agar dilution method. It counts as functional, organism-based. In short, it runs like this: as §1
The nature of series [11]: Toxicity in Artemia salina assessed as mortality after 24 hrs. The series is classed as organism-based. Particulars: in vivo. The method, boiled down:
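Artemia salina hatched at pH 9.0 (Na2CO3), 25 °C, strong aeration, continuous light (2000 Lux). Phototropic nauplii were collected about 12 h after hatching, and groups of 10 were exposed per well to various compound concentrations for 24 h. Survivors were counted and % deaths calculated.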

The subject of series [12] is Mus musculus. The series can be described thus: Antinociceptive activity in Swiss mouse assessed as inhibition of acetic acid-induced writhing at 10 mg/kg, ip administered 30 mins before acetic acid challenge measured after 20 mins relative to control. It counts as functional. The note with it: route intraperitoneal. In short, it runs like this: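 Mice were given 10 mg/kg i.p. in Tween 80/0.9% NaCl (Tween ≤5%) 30 min before i.p. 0.6% acetic acid, at 20–22 °C. Abdominal constrictions plus hind-limb stretching were counted cumulatively over 20 min in individual funnels. Groups of six, randomized and blinded. Inhibition was calculated versus vehicle controls (10 ml/kg i.p.); ANOVA with Dunnett's test.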

SMILES strings stand for the structures. Converted amounts (≈) assume the structure as drawn. The source made the active and inactive calls. The calls are words filed in the database; no cut-off is given here.

In the case of `Cc1c(N2C(=O)C(Cl)=C(Nc3cccc(C(=O)O)c3)C2=O)c(=O)n(-c2ccccc2)n1C`, the result in series [1], in [2], in series [3], in series [4], in series [5] and in [6] was inactive. For the same compound, the outcome in series [7], in [8], in [9] and in series [10] was inactive. In addition, the LC50 at 24 h in series [11] was > 1000 µg/mL. Also, the inhibition in vivo at 10 mg/kg in series [12] was found to be 33.9%.
With `Cc1c(N2C(=O)C(Cl)=C(Nc3ccc(C(=O)O)cc3)C2=O)c(=O)n(-c2ccccc2)n1C`, the outcome in series [1], in [2], in series [3], in series [4], in [5] and in series [6] was inactive. The result in series [7], in series [8], in [9] and in series [10] was inactive. Also, in [11], the LC50 at 24 h was > 1000 µg/mL. Also, the inhibition in vivo at 10 mg/kg in [12] came to 63.6%.
For `COc1cccc(NC2=C(Cl)C(=O)N(c3c(C)n(C)n(-c4ccccc4)c3=O)C2=O)c1`, the outcome in series [1], in [2], in series [3], in series [4], in series [5] and in series [6] was inactive. Besides, the result in series [7], in series [8], in series [9] and in series [10] was inactive. The LC50 at 24 h in series [11] was > 1000 µg/mL. Also, the inhibition in vivo at 10 mg/kg in series [12] came to 56.7%.
As to `Cc1ccc(NC2=C(Cl)C(=O)N(c3c(C)n(C)n(-c4ccccc4)c3=O)C2=O)cc1`, the outcome in [1], in [2], in series [3], in series [4], in series [5] and in series [6] was inactive. In addition, the outcome in series [7], in series [8], in series [9] and in series [10] was inactive. Further, the LC50 at 24 h in series [11] is > 1000 µg/mL. Further, in series [12], the inhibition in vivo at 10 mg/kg came to 33.6%.
With `COc1cc(NC2=C(Cl)C(=O)N(c3c(C)n(C)n(-c4ccccc4)c3=O)C2=O)cc(OC)c1`, the result in series [1], in series [2], in series [3], in series [4], in series [5] and in series [6] was inactive. The result in series [7], in [8], in series [9] and in series [10] was inactive. Further, in [11], the LC50 at 24 h was 249 µg/mL (≈ 530 µM). Moreover, in series [12], the inhibition in vivo at 10 mg/kg came out at 72%.
As for `Cc1c(N2C(=O)C(Cl)=C(NCCc3ccccc3)C2=O)c(=O)n(-c2ccccc2)n1C`, the outcome in series [1], in series [2], in series [3], in series [4], in series [5] and in series [6] was inactive. In addition, the outcome in series [7], in series [8], in series [9] and in series [10] was inactive. The LC50 at 24 h in [11] was > 1000 µg/mL. Moreover, the inhibition in vivo at 10 mg/kg in [12] was found to be 81.8%.
Regarding `Cc1cccc(NC2=C(Cl)C(=O)N(c3c(C)n(C)n(-c4ccccc4)c3=O)C2=O)c1`, the result in series [1], in series [2], in series [3], in [4], in [5] and in series [6] was inactive. In addition, the result in [7], in series [8], in series [9] and in [10] was inactive. Also, the LC50 at 24 h in [11] worked out at 90.5 µg/mL (≈ 214 µM). The inhibition in vivo at 10 mg/kg in [12] was found to be 49.7%.
As for `Cc1cc(C)cc(NC2=C(Cl)C(=O)N(c3c(C)n(C)n(-c4ccccc4)c3=O)C2=O)c1`, the outcome in [1], in series [2], in [3], in series [4], in series [5] and in series [6] was inactive. Besides, the outcome in [7], in [8], in series [9] and in series [10] was inactive. The median lethal concentration (LC50) at 24 h in series [11] is > 1000 µg/mL. In series [12], the inhibition in vivo at 10 mg/kg stood at 68.4%.
Turning to `Cc1c(N2C(=O)C(Cl)=C(c3ccc[nH]3)C2=O)c(=O)n(-c2ccccc2)n1C`, the result in series [1], in series [2], in [3], in series [4], in series [5] and in series [6] was inactive. Besides, the result in series [7], in series [8], in series [9] and in series [10] was inactive. In series [11], the LC50 at 24 h is > 1000 µg/mL. Further, the inhibition in vivo at 10 mg/kg in series [12] is 23.3%.
For `Cc1c(N2C(=O)C(Cl)=C(Nc3cccc([N+](=O)[O-])c3)C2=O)c(=O)n(-c2ccccc2)n1C`, the result in series [1], in series [2], in series [3], in [4], in series [5] and in [6] was inactive. Moreover, the outcome in [7], in series [8], in series [9] and in [10] was inactive. Besides, the LC50 at 24 h in [11] is > 1000 µg/mL. Further, the inhibition in vivo at 10 mg/kg in series [12] was found to be 29.5%.
On to `COc1ccc(NC2=C(Cl)C(=O)N(c3c(C)n(C)n(-c4ccccc4)c3=O)C2=O)cc1`, for which the result in [1], in [2], in [3], in series [4], in series [5] and in series [6] was inactive. The outcome in series [7], in series [8], in series [9] and in [10] was inactive. Also, the LC50 at 24 h in [11] was > 1000 µg/mL. Further, in series [12], the inhibition in vivo at 10 mg/kg was 31.2%.
On to `Cc1c(N2C(=O)C(Cl)=C(N3CCCCC3)C2=O)c(=O)n(-c2ccccc2)n1C`, for which the outcome in series [1], in series [2], in series [3], in series [4], in series [5] and in series [6] was inactive. Besides, the result in series [7], in series [8], in series [9] and in series [10] was inactive. Moreover, in series [11], the LC50 at 24 h is > 1000 µg/mL. Moreover, the inhibition in vivo at 10 mg/kg in series [12] was found to be 84.6%.
On to `Cc1c(N2C(=O)C(Cl)=C(Nc3cccc(Cl)c3)C2=O)c(=O)n(-c2ccccc2)n1C`, for which the result in series [1], in series [2], in series [3], in series [4], in series [5] and in series [6] was inactive. Besides, the outcome in series [7], in [8], in series [9] and in series [10] was inactive. Besides, the LC50 at 24 h in [11] worked out at 86.2 µg/mL (≈ 195 µM). Besides, the inhibition in vivo at 10 mg/kg in [12] was found to be 38.9%.

These data come from ChEMBL document CHEMBL1275265, “Synthesis and biological evaluation of N-antipyrine-4-substituted amino-3-chloromaleimide derivatives” (Eur J Med Chem, 2010).
